Measured values reported in ChEMBL document CHEMBL1157882, “Novel 2-[(benzylamino)methyl]pyrrolidine-3,4-diol derivatives as alpha-mannosidase inhibitors and with antitumor activities against hematological and solid malignancies” (Bioorg Med Chem, 2010).
pIC50: −log10 of the molar value. Calls of active or inactive are those of the source. No cut-off for these calls is given here.

Legend:
[1] = system: Saccharomyces cerevisiae; experiment: Inhibition of alpha-glucosidase from yeast at 1 mM at pH 7
In short: (§1)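 Glycosidase panel of commercial enzymes assayed at each enzyme's optimal pH with compound at 1 mM; percentage inhibition of enzyme activity calculated.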

[2] = system: Aspergillus niger; experiment: Inhibition of beta-xylosidase from Aspergillus niger at pH 5; parameters: concentration or dose not given beside the values; details: concentration not given here
[3] = system: Jurkat; experiment: Cytotoxicity in human Jurkat cells overexpressing Bcl2 assessed as cell death at 50 uM after 72 hrs by propidium iodide-staining based flow cytometry; type: functional
In short: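 Jurkat T cells stably overexpressing Bcl-2, plus vector controls, in RPMI-1640 with 10% FBS. Seeded at 4×10⁴ per well and treated for 72 h with 40 µM etoposide, 2 µM doxorubicin or 50 µM compound. Dead cells counted by propidium iodide staining and flow cytometry; means of triplicates with SD.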

[4] = system: Canavalia ensiformis; experiment: Inhibition of alpha-mannosidase from jack bean at 1 mM at pH 5; in short: as §1
[5] = system: MDA-MB-231; experiment: Cytotoxicity against human MDA-MB-231 cells after 72 hrs by colorimetric assay; type: functional, cell-based; details: Homo sapiens, MDA-MB-231, 72 h; read-out: IC50
In short: (§2)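 Cells grown in McCoy's medium (adherent lines) or RPMI-1640 (U266), each with 10% FBS, L-glutamine and antibiotics, at 37 °C in 5% CO₂. Compound dissolved as a 100 mM DMSO stock, final DMSO ≤0.4%. Cells were exposed for 72 h across a 10^-2 to 400 µM range. Viability was read by CellTiter 96 Aqueous (2–4 h incubation, absorbance 490 nm). Triplicate wells; IC50 from curve fitting.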

[6] = Cytotoxicity in human B-CLL assessed as viable cells at 200 uM after 24 hrs by annexin V/propidium iodide staining based flow cytometry (reference value: 65.8 to 78%); type: functional; details: read-out: Activity
[7] = system: SK-BR-3; experiment: Increase in CDKN1C mRNA level in human SKBR3 cells at 50 uM after 12 hrs by TLDA; type: functional, cell-based
In short: (§3)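 SKBR3 and MCF7 cells seeded at 2 × 10⁵ per well, treated 12 h with 50 µM compound (DMSO stock); total RNA extracted, cDNA made with random hexamers, gene expression profiled by TaqMan low-density arrays (qPCR, duplicate per gene). Normalised to RPLP0; fold change versus DMSO vehicle-treated cells, calculated as 2^-ΔΔCT.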

[8] = Cytotoxicity in human B-CLL assessed as pre-necrotic cells at 200 uM after 24 hrs by annexin V/propidium iodide staining based flow cytometry (reference value: 1.3 to 3.7%); type: functional
[9] = Cytotoxicity in human B-CLL assessed as late apoptotic/necrotic cells at 50 uM after 24 hrs by annexin V/propidium iodide staining based flow cytometry (reference value: 10 to 14.7%); type: functional
[10] = system: MCF7; experiment: Cytotoxicity against human MCF7 cells after 72 hrs by colorimetric assay; type: functional, cell-based; details: Homo sapiens, MCF7, 72 h; read-out: IC50; in short: as §2
[11] = Cytotoxicity in human multiple myeloma cells assessed as pre-necrotic cells at 50 uM after 24 hrs by annexin V/propidium iodide staining based flow cytometry (reference value: 42.1%); type: functional, Multiple myeloma cell
[12] = target: Alpha-galactosidase (Coffea arabica) (UniProt Q42656); experiment: Inhibition of alpha-galactosidase from coffee beans at 1 mM at pH 6; in short: as §1
Alpha-galactosidase (Coffea arabica), sequence (Q42656 16-378 limits assumed): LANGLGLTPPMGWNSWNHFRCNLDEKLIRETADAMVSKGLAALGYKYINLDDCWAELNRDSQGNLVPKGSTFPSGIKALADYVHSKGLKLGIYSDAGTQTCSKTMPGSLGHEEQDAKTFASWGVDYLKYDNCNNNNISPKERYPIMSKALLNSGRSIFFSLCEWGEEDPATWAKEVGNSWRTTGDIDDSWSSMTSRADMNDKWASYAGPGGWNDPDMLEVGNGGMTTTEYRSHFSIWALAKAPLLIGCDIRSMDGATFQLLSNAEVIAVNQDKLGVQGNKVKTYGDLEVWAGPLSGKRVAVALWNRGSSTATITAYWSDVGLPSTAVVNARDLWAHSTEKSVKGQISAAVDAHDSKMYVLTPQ

[13] = Cytotoxicity in human B-CLL assessed as pre-necrotic cells at 50 uM after 24 hrs by annexin V/propidium iodide staining based flow cytometry (reference value: 1.3 to 3.7%); type: functional
[14] = system: SK-BR-3; experiment: Cell cycle arrest in human SKBR3 cells by accumulation of cells at G2/M phase at 100 uM after 48 hrs by propidium iodide-staining based flow cytometry (reference value: 16%); type: functional
[15] = system: MCF7; experiment: Decrease in cyclinE1 mRNA level in human MCF7 cells at 50 uM after 12 hrs by TLDA; type: functional, cell-based; in short: as §3
[16] = target: T1, Tissue alpha-L-fucosidase (Bos taurus) (UniProt Q2KIM0); experiment: Inhibition of alpha-L-fucosidase from bovine kidney at 1 mM at pH 6; in short: as §1
T1 sequence (whole entry): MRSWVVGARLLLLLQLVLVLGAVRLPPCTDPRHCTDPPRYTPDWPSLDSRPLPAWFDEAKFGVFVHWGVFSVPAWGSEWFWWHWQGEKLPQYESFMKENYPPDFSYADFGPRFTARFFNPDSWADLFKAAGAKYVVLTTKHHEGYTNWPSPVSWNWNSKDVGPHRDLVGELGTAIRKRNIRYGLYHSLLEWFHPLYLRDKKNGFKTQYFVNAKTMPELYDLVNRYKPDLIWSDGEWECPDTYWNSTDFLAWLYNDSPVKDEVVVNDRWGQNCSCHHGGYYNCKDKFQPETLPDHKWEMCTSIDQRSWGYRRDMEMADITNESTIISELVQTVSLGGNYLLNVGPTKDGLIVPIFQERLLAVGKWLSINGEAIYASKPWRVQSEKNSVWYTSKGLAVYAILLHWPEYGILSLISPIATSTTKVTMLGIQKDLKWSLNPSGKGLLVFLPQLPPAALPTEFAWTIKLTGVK

[17] = system: MCF7; experiment: Increase in CDKN1A mRNA level in human MCF7 cells at 50 uM after 12 hrs by TLDA; type: functional, cell-based; in short: as §3
[18] = Cytotoxicity in human B-CLL assessed as early apoptotic cells at 50 uM after 24 hrs by annexin V/propidium iodide staining based flow cytometry (reference value: 3.6 to 20.2%); type: functional
[19] = system: SK-BR-3; experiment: Decrease in hTERT mRNA level in human SKBR3 cells at 50 uM after 12 hrs by TLDA; type: functional, cell-based; in short: as §3
[20] = system: SK-BR-3; experiment: Cell cycle arrest in human SKBR3 cells by accumulation of cells at S phase at 100 uM after 48 hrs by propidium iodide-staining based flow cytometry (reference value: 30%); type: functional
[21] = system: SK-BR-3; experiment: Cell cycle arrest in human SKBR3 cells by accumulation of cells at G2/M phase at 200 uM after 48 hrs by propidium iodide-staining based flow cytometry (reference value: 16%); type: functional
[22] = species on record: Bos taurus; experiment: Inhibition of beta-N-acetylglucosaminidase from bovine kidney at pH 4; parameters: concentration or dose not given beside the values; details: concentration not given here
[23] = system: Helix pomatia; experiment: Inhibition of beta-mannosidase from snail at pH 4; parameters: concentration or dose not given beside the values; details: concentration not given here
[24] = Cytotoxicity in human multiple myeloma cells assessed as pre-necrotic cells at 100 uM after 24 hrs by annexin V/propidium iodide staining based flow cytometry (reference value: 42.1%); type: functional, Multiple myeloma cell
[25] = system: Canavalia ensiformis; experiment: Inhibition of beta-N-acetylglucosaminidase from jack bean at pH 5; parameters: concentration or dose not given beside the values; details: concentration not given here
[26] = system: SK-BR-3; experiment: Decrease in cyclinE1 mRNA level in human SKBR3 cells at 50 uM after 12 hrs by TLDA; type: functional, cell-based; in short: as §3
[27] = Cytotoxicity against human U87 cells after 72 hrs by colorimetric assay; type: functional, cell-based, U-87MG ATCC; details: Homo sapiens, U-87 MG, 72 h; read-out: IC50; in short: as §2
[28] = Cytotoxicity in human multiple myeloma cells assessed as pre-necrotic cells at 200 uM after 24 hrs by annexin V/propidium iodide staining based flow cytometry (reference value: 42.1%); type: functional, Multiple myeloma cell
[29] = Cytotoxicity in human B-CLL assessed as viable cells at 50 uM after 24 hrs by annexin V/propidium iodide staining based flow cytometry (reference value: 65.8 to 78%); type: functional; details: read-out: Activity
[30] = system: SK-BR-3; experiment: Cell cycle arrest in human SKBR3 cells by accumulation of cells at S phase at 200 uM after 48 hrs by propidium iodide-staining based flow cytometry (reference value: 30%); type: functional

inhibition [1]: < 10%
inhibition [2]: 52%
inhibition [4]: 98%
inhibition [12]: < 10%
inhibition [16]: < 10%
inhibition [22]: < 10%
inhibition [23]: < 10%
inhibition [25]: < 10%
Structure (SMILES): OC[C@H](NC[C@H]1NC[C@H](O)[C@@H]1O)c1ccc(-c2ccc(C(F)(F)F)cc2)cc1
Activity [3]: Active
pIC50 [5]: 4.18
viability at 200 µM [6]: 1.6%
Activity [7]: Active
Activity [8]: 0.5%
Activity [9]: 10.1%
pIC50 [10]: 4.11
Activity [11]: 17%
Activity [13]: 0.8%
Activity [14]: 43%
Activity [15]: Active
Activity [17]: Active
Activity [18]: 11.3%
Activity [19]: Active
Activity [20]: 9%
Activity [21]: 42%
Activity [24]: 17%
Activity [26]: Active
pIC50 [27]: 4.10
Activity [28]: 21.3%
viability at 50 µM [29]: 27%
Activity [30]: 16%
